Assay results from ChEMBL document CHEMBL4196159 (ACS Med Chem Lett, 2018).
≈ marks a conversion by molar mass, not a printed value.

Assays:
in vitro [1] = settings: human, liver microsomes
in vitro [2] = settings: rat, hepatocytes
physchem [3] = settings: octanol/buffer, pH 7.4
physchem [4] = settings: phosphate buffer, pH 7.4
[5] = Oral bioavailability in rat at 1 mg/kg; format: ADME, organism-based; settings: in vivo
Summary of the method: (§1)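 Rats dosed 0.5 mg/kg i.v. and 1 mg/kg orally. Pharmacokinetic parameters taken from plasma levels.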

[6] = Volume of distribution at steady state in rat at 0.5 mg/kg, iv or 1 mg/kg, po; format: ADME, organism-based; settings: in vivo, read-out: Vdss
Summary of the method: as §1

[7] = Clearance in rat at 0.5 mg/kg, iv or 1 mg/kg, po; format: ADME, organism-based; settings: in vivo
Summary of the method: as §1

[8] = Terminal half life in Beagle dog at 1 mg/kg, iv administered as bolus dose; format: ADME, organism-based, Canis lupus familiaris; settings: in vivo, read-out: beta t1/2 (converted)
Summary of the method: (§2)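 Male Han Wistar rats and male Beagle dogs, at least n = 2. Compound given at 1 mg/kg i.v. Parameters derived from plasma concentrations.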

[9] = Volume of distribution in Beagle dog at 1 mg/kg, iv administered as bolus dose or 2 mg/kg, po; format: ADME, organism-based, Canis lupus familiaris; settings: in vivo
Summary of the method: as §2

[10] = Oral bioavailability in Beagle dog at 2 mg/kg; format: ADME, organism-based, Canis lupus familiaris; settings: in vivo
[11] = Oral bioavailability in Han Wistar rat at 2 mg/kg; format: ADME, organism-based; settings: in vivo
[12] = Clearance in Han Wistar rat at 1 mg/kg, iv administered as bolus dose or 2 mg/kg, po; format: ADME, organism-based; settings: in vivo
Summary of the method: as §2

[13] = Clearance in Beagle dog at 1 mg/kg, iv administered as bolus dose or 2 mg/kg, po; format: ADME, organism-based, Canis lupus familiaris; settings: in vivo
Summary of the method: as §2

[14] = Volume of distribution in Han Wistar rat at 1 mg/kg, iv administered as bolus dose or 2 mg/kg, po; format: ADME, organism-based; settings: in vivo
Summary of the method: as §2

[15] = Intrinsic clearance in human cryopreserved hepatocytes assessed per million cells at 1 uM measured after 30 mins by HPLC analysis; format: ADME, cell-based, Hepatocyte; settings: read-out: CLH
Summary of the method: (§3)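 Intrinsic clearance (Clint) measured in fresh dog hepatocytes or cryopreserved human hepatocytes.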

[16] = Intrinsic clearance in dog hepatocytes assessed per million cells at 1 uM measured after 30 mins by HPLC analysis; format: ADME, cell-based, Canis lupus familiaris, Hepatocyte; settings: read-out: CLH
Summary of the method: as §3

[17] = Terminal half life in Han Wistar rat at 1 mg/kg, iv administered as bolus dose; format: ADME, organism-based; settings: in vivo, read-out: beta t1/2 (converted)
Summary of the method: as §2

Mus musculus = assay: Time at which plasma concentration stays above in-vitro cellular IC50 for ATM autophosphorylation at Ser1981 residue in human HT-29 cells in mouse at 10 mg/kg, po; format: ADME, organism-based; settings: in vivo
Summary of the method: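 Mice given 10 mg/kg orally. Free plasma concentration over time compared with the in vitro cellular ATM IC50.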
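Throughout, for logD: Shake-flask partitioning between octanol and buffer, equilibrated for 30 min before measurement.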

Row | SMILES | microsomal CLint at 0.5 h, 1 µM (in vitro [1]) [µL/min/mg] | hepatocyte CLint at 0.5 h, 1 µM (in vitro [2]) [µL/min/1e6 cells] | logD at 0.5 h (physchem [3]) | solubility thermodynamic at 24 h (physchem [4]) [µM] | other results
1 | COCc1ccc(-c2cc3c(N[C@@H](C)c4ccn(C)n4)c(C(N)=O)cnc3cc2F)cn1 | 15 |  |  |  | 
2 | C[C@H](Nc1c(C(N)=O)nnc2ccc(-c3ccc(OCCN(C)C)nc3)cc12)c1ccn(C)n1 | 25 | 13 | 1.9 | 910 (≈ 419 µg/mL) | 
3 | CNC(=O)c1nnc2ccc(-c3ccc(COC)nc3)cc2c1N[C@@H](C)C1CCOCC1 | 42 | 5.8 | 3 | 34 (≈ 14.8 µg/mL) | 
4 | CNC(=O)c1nnc2ccc(-c3ccc(OCCN(C)C)nc3)cc2c1N[C@@H](C)C1CCOCC1 | 26 | 4.8 | 2.5 | 990 (≈ 474 µg/mL) | 
5 | C[C@H](Nc1c(C(N)=O)nnc2ccc(-c3ccc(OCCCN4CCCC4)nc3)cc12)c1ccn(C)n1 | 10 | 4.6 | 1.8 | 490 (≈ 245 µg/mL) | 
6 | COCc1ccc(-c2ccc3nnc(C(N)=O)c(N[C@@H](C)C4CCOCC4)c3c2)cn1 | 33 | 5.6 | 2.7 | > 1000 | bioavailability [5]: 56%; Vd [6]: 0.7 L/kg; clearance [7]: 21 mL/min/kg
7 | Cc1cn(C)nc1[C@H](C)Nc1c(C(N)=O)nnc2ccc(-c3ccc(OCCCN4CCCC4)nc3)cc12 | 40 | 8.1 | 2.1 | 510 (≈ 262 µg/mL) | 
8 | COCc1ccc(-c2ccc3nnc(C(N)=O)c(N[C@@H](C)c4ccn(C)n4)c3c2)cn1 | 14 | 4.9 | 3 | 76 (≈ 31.7 µg/mL) | 
9 | Cc1cn(C)nc1[C@H](C)Nc1c(C(N)=O)nnc2ccc(-c3ccc(OCCCN(C)C)nc3)cc12 | 27 | 12 | 2.1 | 290 (≈ 142 µg/mL) | 
10 | C[C@H](Nc1c(C(N)=O)nnc2ccc(-c3ccc(OCCCN4CCCC4)nc3)cc12)C1CCOCC1 | 23 | 1.9 | 1.9 | 620 (≈ 313 µg/mL) | 
11 | CNC(=O)c1nnc2ccc(-c3ccc(OCCCN(C)C)nc3)cc2c1N[C@@H](C)c1nn(C)cc1C | 33 | 6.7 | 2.3 | 620 (≈ 312 µg/mL) | 
12 | COCc1ccc(-c2ccc3nnc(C(N)=O)c(N[C@@H](C)c4nn(C)cc4C)c3c2)cn1 | 31 | 18 | 2.8 | 8 (≈ 3.45 µg/mL) | 
13 | C[C@H](Nc1c(C(N)=O)nnc2ccc(-c3ccc(NCCN(C)C)nc3)cc12)C1CCOCC1 | 18 | 4.2 | 2 | > 1000 | 
14 | C[C@H](Nc1c(C(N)=O)nnc2ccc(-c3ccc(OCCCN(C)C)nc3)cc12)C1CCOCC1 | 28 | 3.4 | 1.9 | 870 (≈ 416 µg/mL) | half-life [8]: 6.2 h; Vd [9]: 20 L/kg; bioavailability [10]: 43%; bioavailability [11]: 26%; clearance [12]: 25 mL/min/kg; clearance [13]: 49 mL/min/kg; Vd [14]: 5.5 L/kg; hepatocyte CLint at 1 µM [15]: 2.8 µL/min/1e6 cells; hepatocyte CLint at 1 µM [16]: 5.1 µL/min/1e6 cells; half-life [17]: 4.1 h
15 | C[C@H](Nc1c(C(N)=O)nnc2ccc(-c3ccc(OCCCN(C)C)nc3)cc12)c1ccn(C)n1 | 10 | 7 | 1.7 | 65 (≈ 30.8 µg/mL) | 
16 | COCc1ccc(-c2ccc3ncc(C(N)=O)c(N[C@@H](C)C4CCOCC4)c3c2)cn1 | 26 | < 5.3 |  |  | 
17 | CNC(=O)c1nnc2ccc(-c3ccc(OCCCN(C)C)nc3)cc2c1N[C@@H](C)C1CCOCC1 | 22 | 5.7 | 2.3 | 880 (≈ 434 µg/mL) | half-life [8]: 4.7 h; Time (Mus musculus): > 12 h; Vd [9]: 14 L/kg; bioavailability [10]: 35%; bioavailability [11]: 41%; clearance [12]: 7.8 mL/min/kg; clearance [13]: 48 mL/min/kg; Vd [14]: 2.8 L/kg; hepatocyte CLint at 1 µM [15]: 4.1 µL/min/1e6 cells; hepatocyte CLint at 1 µM [16]: 8.8 µL/min/1e6 cells; half-life [17]: 5.6 h
